In general, viability refers to a read-out of living cells in per cent, often relative to untreated cells. The IC50 is the concentration that inhibits the measured activity by half.

The target of one data set is IDO1 (Homo sapiens, UniProt P14902). The data set can be described thus: Cellular IDO1 inhibition. In kind it is cell-based. To be noted: A375 cell line, IFN-γ, 48 h; for IDO cellular assay inhibition [%] @ 10 μM±SD: L-Kyn by HPLC; for IC50: IC50±SD [μM]. Put shortly:
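A375 cells (0.5×10^5/well) were grown overnight, then given test compound (serial dilutions 0.01–30 µM, or single 10 µM) with human IFN-γ (500 U/mL final) and 0.1% DMSO for 48 h. Medium was deproteinized with 20% CCl₃COOH. L-Kyn was quantified by C18 HPLC at 330 nm against a calibration curve; % inhibition was taken versus basal levels. IC50s came from concentration-response curves, ≥3 experiments in triplicate.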

A further data set relates to A375 cells. The data set can be described thus: MTT cell viability assay. The following applies: 48 h. In kind it is cell-based, human. A digest of the protocol: (§1)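 A375 cells were kept in high-glucose DMEM with 10% heat-inactivated FBS, 2 mM L-glutamine and pen/strep. Cells were seeded at 0.5×10^5/well and exposed to 10 µM test compound for 48 h at 37 °C, 5% CO₂, then given MTT. Viability = 100(x−y)/(z−y), where x, y and z are absorbance of treated, resting and untreated cells. Mean ± SD, ≥3 experiments in triplicate.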
Background: Tetrazolium dyes change colour on reduction, which living cells bring about.

The nature of another data set: MTT cell viability assay. In kind it is cell-based, human. The following applies: human, A375 cells, Cell viability [%] @ 10 μM±SD. A digest of the protocol: as §1
In another data set the target is TDO (P1.TDO) (Homo sapiens, UniProt P48775). The data set can be described thus: IDO1 and TDO selectivity assay, P1.TDO cells. To be noted: 10 μM, 16 h. In kind it is cell-based. Put shortly:
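Mouse mastocytoma P815-derived P1.HTR cells, stably electroporated with a human TDO plasmid and selected in puromycin, grown in IMDM with 1 mM glutamine and penicillin/streptomycin, used at ≤10th passage. Cells incubated 16 h with 10 μM test compound; DMSO vehicle as control. Supernatant L-Kyn measured by HPLC-UV (C18 column) against a calibration curve, detection limit 0.05 μM. Triplicate.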

Data set [1] is described as follows: In vitro metabolic stability in rat liver S9 fraction. In kind it is in vitro ADME. The following applies: rat liver S9 with NADPH, 5 μM substrate, 37 °C. A digest of the protocol:
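Pooled male Sprague Dawley rat liver S9 (1.5 mg/mL final protein) was used in 50 mM Tris pH 7.4 with 3.3 mM MgCl₂, 1.3 mM β-NADP, 3.3 mM glucose 6-phosphate, 0.4 U/mL G6PDH and 1% acetonitrile. Test compound was 5 µM, shaken 60 min at 37 °C. Controls lacked S9 or cofactors. Reactions were stopped with ice-cold acetonitrile and centrifuged; residual substrate was measured.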

Data set [2] deals with CYP (aminopyrine N-demethylase activity). The experiment in a line: CYP inhibition: aminopyrine N-demethylase assay in rat liver microsomes. In kind it is in vitro ADME. To be noted: rat liver microsomes, 1, 10 and 100 μM. A digest of the protocol: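 Aminopyrine N-demethylation by rat liver microsomes, with inhibition read as the […] after aminopyrine incubation. Ketoconazole served as the reference CYP inhibitor.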

The next data set deals with holo-IDO1 (Homo sapiens, UniProt P14902). The experiment in a line: Heme detection. The following applies: 1 μM holo-IDO1, 120 min, 37 °C; VS9 different concentrations, epacadostat 20 μM. In kind it is binding. A digest of the protocol:
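1 µM holo-IDO1 in 100 mM potassium phosphate (pH 7.2) with 1 mM CHAPS was incubated with varying test-compound concentrations, or 20 µM reference inhibitor, for 120 min at 37 °C. Samples were diluted 100-fold, and free heme was measured with a hemin detection kit at 570 nm. Values are relative to untreated, mean of n=3 ± SD.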

TDO (P1.TDO), sequence (P48775 whole entry): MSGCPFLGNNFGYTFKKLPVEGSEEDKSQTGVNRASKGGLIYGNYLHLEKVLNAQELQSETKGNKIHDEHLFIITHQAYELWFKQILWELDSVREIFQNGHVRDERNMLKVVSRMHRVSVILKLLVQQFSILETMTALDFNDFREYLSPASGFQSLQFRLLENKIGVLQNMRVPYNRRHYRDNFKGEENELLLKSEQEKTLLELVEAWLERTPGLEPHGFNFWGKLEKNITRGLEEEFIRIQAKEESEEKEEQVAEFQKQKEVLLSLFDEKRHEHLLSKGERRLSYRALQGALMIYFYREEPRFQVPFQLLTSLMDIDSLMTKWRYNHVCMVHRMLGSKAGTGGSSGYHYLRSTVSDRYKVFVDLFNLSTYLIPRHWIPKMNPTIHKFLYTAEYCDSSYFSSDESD
IDO1, sequence (P14902 whole entry): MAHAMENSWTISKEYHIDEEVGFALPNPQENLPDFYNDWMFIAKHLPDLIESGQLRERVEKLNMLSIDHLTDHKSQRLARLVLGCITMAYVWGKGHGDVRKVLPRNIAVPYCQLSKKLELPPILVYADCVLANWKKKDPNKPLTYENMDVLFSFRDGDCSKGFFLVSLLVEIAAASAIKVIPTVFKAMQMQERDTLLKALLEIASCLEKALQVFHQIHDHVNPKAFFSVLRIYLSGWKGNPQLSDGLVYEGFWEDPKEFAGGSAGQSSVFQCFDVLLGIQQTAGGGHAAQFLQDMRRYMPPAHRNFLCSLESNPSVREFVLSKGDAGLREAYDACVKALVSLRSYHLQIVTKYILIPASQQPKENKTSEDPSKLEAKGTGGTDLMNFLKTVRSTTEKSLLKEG
holo-IDO1, sequence (P14902 whole entry): as above

As for “2‐Methyl‐3‐((pyridin‐3‐ylmethyl)amino)‐N‐((6‐(trifluoromethyl)‐[1,2,4]triazolo[4,3‐a]pyridin‐3‐yl)methyl)benzamide [Compound 11]”, the “IDO cellular assay inhibition [%] @ 10 μM±SD” value at IDO1 is listed as 22±5%. Moreover, the “Cell viability [%] @ 10 μM±SD” value in the data set on A375 cells turned out to be 91±12.7%. Regarding `O=C(NCc1nnc2ccc(C(F)(F)F)cn12)c1ccc(O)c(Br)c1` [Compound 12, 3‐Bromo‐4‐hydroxy‐N‐((6‐(trifluoromethyl)‐[1,2,4]triazolo[4,3‐a]pyridin‐3‐yl)methyl)benzamide], in the data set “MTT cell viability assay”, the viability at 48 h, 10 μM worked out at 92 ± 12%. Still for that read-out and setting: in the case of `O=C(NCc1nnc2ccc(C(F)(F)F)cn12)c1cc(Br)c(O)cc1O` [Compound 13, 5‐Bromo‐2,4‐dihydroxy‐N‐((6‐(trifluoromethyl)‐[1,2,4]triazolo[4,3‐a]pyridin‐3‐yl)methyl)benzamide] it was 94 ± 2.8%; in that of `Cc1ccc(Br)c(C)c1C(=O)NCc1nnc2ccc(C(F)(F)F)cn12` [Compound 14, 3‐Bromo‐2,6‐dimethyl‐N‐((6‐(trifluoromethyl)‐[1,2,4]triazolo[4,3‐a]pyridin‐3‐yl)methyl)benzamide], 100%; in that of `O=C(NCc1nnc2ccc(C(F)(F)F)cn12)c1c(F)ccc(Cl)c1Cl` [Compound 15, 2,3‐Dichloro‐6‐fluoro‐N‐((6‐(trifluoromethyl)‐[1,2,4]triazolo[4,3‐a]pyridin‐3‐yl)methyl)benzamide], 100 ± 0.7%. Still for that read-out and setting: in the case of `COc1cc(F)c(C(=O)NCc2nnc3ccc(C(F)(F)F)cn23)c(F)c1` [Compound 16, 2,6‐Difluoro‐4‐methoxy‐N‐((6‐(trifluoromethyl)‐[1,2,4]triazolo[4,3‐a]pyridin‐3‐yl)methyl)benzamide] it was 100 ± 5.2%. Same read-out and setting: in the case of `COc1cc(C)c(C(=O)NCc2nnc3ccc(C(F)(F)F)cn23)c(C)c1` [Compound 17, 4‐Methoxy‐2,6‐dimethyl‐N‐((6‐(trifluoromethyl)‐[1,2,4]triazolo[4,3‐a]pyridin‐3‐yl)methyl)benzamide] it was 89 ± 9.2%. Compound `O=C(NCc1nnc2ccc(C(F)(F)F)cn12)c1cc(-c2ccc(F)cc2)ccc1F` [Compound 18, 4,4′‐Difluoro‐N‐((6‐(trifluoromethyl)‐[1,2,4]triazolo[4,3‐a]pyridin‐3‐yl)methyl)‐[1,1′‐biphenyl]‐3‐carboxamide] came in with a viability at 48 h, 10 μM in “MTT cell viability assay” of 88 ± 16.8%.

`N#Cc1ccc(-c2ccc(F)c(C(=O)NCc3nnc4ccc(C(F)(F)F)cn34)c2)cc1` [Compound 19, 4′‐Cyano‐4‐fluoro‐N‐((6‐(trifluoromethyl)‐[1,2,4]triazolo[4,3‐a]pyridin‐3‐yl)methyl)‐[1,1′‐biphenyl]‐3‐carboxamide]: the viability at 48 h, 10 μM in the data set “MTT cell viability assay” amounted to 97 ± 2.1%. On to `Cc1ccccc1-c1ccc(F)c(C(=O)NCc2nnc3ccc(C(F)(F)F)cn23)c1` [Compound 20, 4‐Fluoro‐2′‐methyl‐N‐((6‐(trifluoromethyl)‐[1,2,4]triazolo[4,3‐a]pyridin‐3‐yl)methyl)‐[1,1′‐biphenyl]‐3‐carboxamide], for which the viability at 48 h, 10 μM in “MTT cell viability assay” amounted to 100%. As for `COc1ccc(-c2ccc(F)c(C(=O)NCc3nnc4ccc(C(F)(F)F)cn34)c2)cc1` [Compound 21, 4‐Fluoro‐4′‐methoxy‐N‐((6‐(trifluoromethyl)‐[1,2,4]triazolo[4,3‐a]pyridin‐3‐yl)methyl)‐[1,1′‐biphenyl]‐3‐carboxamide], the viability at 48 h, 10 μM in “MTT cell viability assay” amounted to 78 ± 4.2%.

Compound `Cc1ccc(-c2cccc(C(=O)NCc3nnc4ccc(C(F)(F)F)cn34)c2)cc1` [Compound 22, 4′‐Methyl‐N‐((6‐(trifluoromethyl)‐[1,2,4]triazolo[4,3‐a]pyridin‐3‐yl)methyl)‐[1,1′‐biphenyl]‐3‐carboxamide] had a viability at 48 h, 10 μM in “MTT cell viability assay” of 93 ± 9.8%. Take `Cc1ccc(-c2ccc(F)c(C(=O)NCc3nnc4ccc(C(F)(F)F)cn34)c2)cc1C` [Compound 24, 4‐Fluoro‐3′,4′‐dimethyl‐N‐((6‐(trifluoromethyl)‐[1,2,4]triazolo[4,3‐a]pyridin‐3‐yl)methyl)‐[1,1′‐biphenyl]‐3‐carboxamide]: at TDO (P1.TDO), the “Kyn levels in P1.TDO cells” value is on record as “not able to induce a reduction of Kyn levels in P1.TDO”. The IC50 against IDO1 came out at 2 ± 0.3 µM. In the data set “MTT cell viability assay”, this compound showed a viability at 48 h, 10 μM of 95 ± 7.2%. Further, the “Residual peak area after RLS9 incubation (60 min)” value (shortened to “Residual peak area”) in data set [1] was “higher than 99%”. On to `COc1ccc(-c2ccc(F)c(C(=O)NCc3nnc4ccc(C(F)(F)F)cn34)c2)cc1OC` [Compound 25, 4‐Fluoro‐3′,4′‐dimethoxy‐N‐((6‐(trifluoromethyl)‐[1,2,4]triazolo[4,3‐a]pyridin‐3‐yl)methyl)‐[1,1′‐biphenyl]‐3‐carboxamide], for which, at TDO (P1.TDO), the “Kyn levels in P1.TDO cells” value is given as “not able to induce a reduction of Kyn levels in P1.TDO”. Also, the IC50 at IDO1 amounted to 1.4 ± 0.5 µM. In addition, the “CYP inhibition (aminopyrine N-demethylase activity)” value (from here on “CYP inhibition”) in data set [2] was “low inhibition at 10 and 100 μM”. For the same compound, the viability at 48 h, 10 μM in the data set “MTT cell viability assay” worked out at 94 ± 2.1%. Moreover, the “Residual peak area” value in data set [1] is “higher than 99%”. In turn, `O=C(NCc1nnc2ccc(Cl)cn12)c1cccc2cn[nH]c12` [Compound 30, N‐((6‐Chloro‐[1,2,4]triazolo[4,3‐a]pyridin‐3‐yl)methyl)‐1H‐indazole‐7‐carboxamide] displayed a viability at 48 h, 10 μM in the data set “MTT cell viability assay” of 98 ± 7.4%. Still for that read-out and setting: in the case of `COc1ccc(-c2ccc(F)c(C(=O)NCc3nnc4ccc(Cl)cn34)c2)cc1OC` [Compound 32, N‐((6‐Chloro‐[1,2,4]triazolo[4,3‐a]pyridin‐3‐yl)methyl)‐4‐fluoro‐3′,4′‐dimethoxy‐[1,1′‐biphenyl]‐3‐carboxamide] it was 98 ± 9.3%. As to `O=C(NCc1nnc2ccc3ccccc3n12)c1cccc2cn[nH]c12` [Compound 37, N‐([1,2,4]Triazolo[4,3‐a]quinolin‐1‐ylmethyl)‐1H‐indazole‐7‐carboxamide], the IC50 on IDO1 turned out to be 6.9 ± 0.8 µM. Besides, the viability at 48 h, 10 μM in “MTT cell viability assay” was 100 ± 4.1%. For `O=C(NCc1nnc2ccc3ccccc3n12)c1ccc(O)c(Br)c1` [Compound 38, N‐([1,2,4]Triazolo[4,3‐a]quinolin‐1‐ylmethyl)‐3‐bromo‐4‐hydroxybenzamide], the “Kyn levels in P1.TDO cells” value on TDO (P1.TDO) was “not able to induce a reduction of Kyn levels in P1.TDO”. The IC50 against IDO1 stood at 0.9 ± 0.02 µM. Further, the “CYP inhibition” value in data set [2] is “did not significantly inhibit CYP at the tested concentrations”. The viability at 48 h, 10 μM in “MTT cell viability assay” was determined as 95 ± 7.1%. Consider `COc1cc(C)c(C(=O)NCc2nnc3ccc4ccccc4n23)c(C)c1` [Compound 39, N‐([1,2,4]Triazolo[4,3‐a]quinolin‐1‐ylmethyl)‐4‐methoxy‐2,6‐dimethylbenzamide], for which the “Kyn levels in P1.TDO cells” value on TDO (P1.TDO) is “not able to induce a reduction of Kyn levels in P1.TDO”. Further, the IC50 against IDO1 turned out to be 1.8 ± 0.2 µM. In “MTT cell viability assay”, this compound returned a viability at 48 h, 10 μM of 94 ± 6.3%. In data set [1], the “Residual peak area” value is recorded as “higher than 99%”. On IDO1, `COc1ccc(-c2ccc(F)c(C(=O)NCc3nnc4ccc5ccccc5n34)c2)cc1` [Compound 40, N‐([1,2,4]triazolo[4,3‐a]quinolin‐1‐ylmethyl)‐4‐fluoro‐4′‐methoxy‐[1,1′‐biphenyl]‐3‐carboxamide] gave an IC50 of 3.4 ± 0.3 µM. The same compound displayed a viability at 48 h, 10 μM in “MTT cell viability assay” of 97 ± 3.8%. Further, in data set [1], the “Residual peak area” value is reported as “higher than 99%”. `O=C(NCc1nnc2ccccn12)c1cccc2cn[nH]c12` [Compound 42, N‐([1,2,4]Triazolo[4,3‐a]pyridin‐3‐ylmethyl)‐1H‐indazole‐7‐carboxamide] showed a viability at 48 h, 10 μM in the data set “MTT cell viability assay” of 100%. `O=C(NCc1cccc2ccccc12)c1cccc2cn[nH]c12` [Compound 44, N‐(Naphthalen‐1‐ylmethyl)‐1H‐indazole‐7‐carboxamide] came in with a viability at 48 h, 10 μM in “MTT cell viability assay” of 99 ± 1%.

On to `NS(=O)(=O)NCCNc1nonc1C(=NO)Nc1ccc(F)c(Br)c1` [epacadostat, reference compound], for which the “levels of free heme after incubation with IDO1” value at holo-IDO1 was “did not increase the levels of free heme”. For `CC(=O)N1CCN(c2ccc(OCC3COC(Cn4ccnc4)(c4ccc(Cl)cc4Cl)O3)cc2)CC1` (stereo not shown) [ketoconazole, reference compound], the “CYP inhibition” value in data set [2] is “strong inhibition of CYP”. In the case of “N‐((6‐(Trifluoromethyl)‐[1,2,4]triazolo[4,3‐a]pyridin‐3‐yl)methyl)‐9H‐fluorene‐4‐carboxamide [Compound 10]”, the “IDO cellular assay inhibition [%] @ 10 μM±SD” value at IDO1 turned out to be 34±1%. In the data set with A375 cells, the “Cell viability [%] @ 10 μM±SD” value stood at 90±14.8%.

For the origin of these results see publication PMC9291769 (Chemmedchem, 2021).
